Source: PubChem BioAssay
The list is not random: actives were taken first. Their share in the collection is about 1.1%.
Furin inhibitor: human furin inhibitors, primary screen, biochemical, fluorescence intensity; purified furin, fluorogenic substrate cleavage; inhibition, % at 20 µM or 30 µM; actives 0.061% (n = 220,000); in the data active = inhibition above about 25%
FXIa inh: human FXIa protease inhibitors, primary screen, biochemical, 1536-well. inhibition, % at 5 µM. purified FXIa, Boc-Glu-Ala-Arg-AMC fluorogenic substrate. actives 0.14% (n = 220,000). Coagulation factor XI (Homo sapiens), P03951;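 active = inhibition of at least 40%; inactive = inhibition below 40%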;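 also: fluorescence of freed AMC excited at 355 nm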
FXIIa inh: human FXIIa protease inhibitors, primary screen, biochemical, 1536-well | Coagulation factor XII (Homo sapiens), P00748 | purified FXIIa, Boc-QGR-AMC fluorogenic substrate, 2 h | inhibition, % at 5 µM | actives 0.3% (n = 220,000); in the data active = inhibition above about 40%
Thrombin inh: human alpha-thrombin inhibitors, primary screen, counter-screen for coagulation protease inhibitor project, biochemical, 1536-well, fluorogenic AMC substrate; Prothrombin (Homo sapiens), P00734; Boc-VPR-AMC fluorogenic substrate cleavage; inhibition, % at 5 µM; actives 0.26% (n = 220,000); AID 1046, 2008;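 active = inhibition at or above 40%; inactive = inhibition below 40%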
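System – human alpha-thrombin · Medium – pH 7.5 Tris (50 mM) with NaCl 150 mM, Tween 20 0.05% · Compound – single-point dosing at 5 µM, 0.2% DMSO · Incubation – enzyme reaction carried out at room temperature · Technique – fluorescence of released AMC, ex 355 nm, em 460 nm · Read-out basis – % inhibition of thrombin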
hK5 inh: human KLK5 protease inhibitors, primary screen, biochemical, 1536-well | recombinant hK5, fluorogenic AMC substrate cleavage | inhibition, % at 5 µM | actives 0.59% (n = 210,000) | AID 873, 2007;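 active = inhibition of 40% or more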
Target sequence (Q9Y337 67-293 limits assumed): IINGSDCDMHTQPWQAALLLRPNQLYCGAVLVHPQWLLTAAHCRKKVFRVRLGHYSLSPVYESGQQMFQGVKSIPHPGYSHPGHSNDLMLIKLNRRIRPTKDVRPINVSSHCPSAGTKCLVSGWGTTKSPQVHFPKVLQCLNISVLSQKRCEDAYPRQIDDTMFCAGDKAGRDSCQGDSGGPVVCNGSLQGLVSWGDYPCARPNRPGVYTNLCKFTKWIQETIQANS
Numbers stand for hits; . = inactive; / = no result shown.

SMILES	Furin inhibitor	FXIa inh	FXIIa inh	Thrombin inh	hK5 inh
CCC(C)NC(=O)CC(NS(=O)(=O)c1ccc(NC(C)=O)cc1)C(C)C (stereo not drawn)	.	.	.	.	.
Fc1ccc(N2CCN(c3nnnn3-c3ccccc3)CC2)cc1	.	.	.	.	.
O=C(c1ccc(COc2ccccc2Br)o1)N1CCN(c2ccccn2)CC1	.	.	.	.	50
O=C(N/N=C/c1ccc(OCc2ccccc2)cc1)c1ccncc1	.	.	.	.	.
Cc1ccc(/C=N/NC(=O)c2cccc([N+](=O)[O-])c2)o1	.	.	.	.	40.8
CC(O)CN=c1cc(-c2ccccc2)oc2ccc(Cl)cc12 (stereo not drawn)	.	.	.	.	68
COc1ccc(CCN(C)C(=O)CSc2nc3ncc(Cl)cc3[nH]2)cc1OC	.	.	.	.	.
COc1ccc(Br)cc1CNC(=O)CCc1nc(-c2ccc(C)cc2)no1	25.8	.	.	.	.
CC(=O)c1ccc(NC(=S)Nc2cccc3cnccc23)cc1	.	64.6	.	.	.
O=C1NC(=Nc2ccccc2)S/C1=C/c1cccs1	.	.	45.2	.	.
CN(C)/C(CN1CCN(C=O)CC1)=C1\N=C(c2ccccc2)OC1=O	.	.	.	.	66.5
Cc1cc(N2CCN(c3ccccc3)CC2)nc(-c2ccccc2)n1	.	.	.	83.3	65.3
COc1ccc(S(=O)(=O)N(CCCN2CCCC2=O)Cc2cc3cc(C)c(C)cc3[nH]c2=O)cc1	.	.	.	.	85.8
CC(=O)c1cn(CC(=O)Nc2ccc(C)cc2C)c2ccccc12	.	.	.	.	.
CCOC(=O)c1ccc(NNC(=O)CC)c([N+](=O)[O-])c1	.	.	.	.	.
COC(=O)c1ccc(=O)c2nc3/c(=C/O)c(O)cc(=O)c3[nH]c12	.	.	.	.	.
COc1ccc(N=C2S/C(=C\c3cc(C)n(C)c3C)C(=O)N2C)cc1	.	.	.	.	41.4
c1csc(-c2nn3c(Cn4cnc5ccccc54)nnc3s2)c1	.	.	.	.	.
N#C/C(=C\c1cccnc1)c1nc2ccccc2[nH]1	.	63	.	.	.
COC(=O)c1scc(C)c1NC(=O)Cc1ccccc1	.	.	.	.	70.2
O=C1C(C=NCCCN2CCOCC2)=C(O)c2ccccc21	.	.	.	.	59.1
O=C(NNc1cc(Cl)ccc1Cl)c1cccs1	.	.	.	.	55
CC1=C(C(=O)NCc2ccc(Cl)cc2)C2(CCC(C)CC2)OC1=O (stereo not drawn)	.	.	.	.	.
CC(=O)NCC(=O)OC(C(=O)c1ccccc1)c1ccc(Cl)cc1 (stereo not drawn)	.	.	.	.	.
COc1cc(C(=O)O/N=C2\C=CC(=O)C=C2C)cc(OC)c1OC	.	.	41.0	.	.
SMILES	Furin inhibitor	FXIa inh	FXIIa inh	Thrombin inh	hK5 inh
COc1ccc([N+](=O)[O-])cc1C(=O)Nc1ccc(OCC(=O)N2CCOCC2)cc1	.	.	.	.	.
COc1cc(C(=O)Nc2ccc3c(c2)OCCO3)ccc1OC(C)C	.	.	.	.	62.9
COc1ccc(C2C(C(=O)Nc3ccccc3OC)=C(C)Nc3ncnn32)cc1 (stereo not drawn)	.	.	106.7	.	45.4
COc1ccccc1C(=O)OCc1nc(N)nc(Nc2ccccc2C)n1	.	.	.	.	.
CN(c1ccccc1)c1nc(N)c([N+](=O)[O-])c(NCCO)n1	.	.	.	.	.
Cc1nc2ccccc2c(=O)n1NC(=O)C1CC1	.	.	.	.	/
O=c1[nH]c(=O)n(Cc2ccccc2)c2c1C(C(F)(F)F)(C(F)(F)F)N=C(c1ccco1)N2	.	.	.	40	147
COc1cc(CCC(=O)Nc2cccc(C(F)(F)F)c2)cc(OC)c1OC	.	.	.	41.4	.
COc1ccc(-n2c(SCC(=O)N/N=C(\C)c3cccnc3)nc3ccccc3c2=O)cc1	.	.	.	.	.
Cc1ccc(CSc2ncnc3c2cnn3-c2ccccc2)cc1	.	.	.	.	.
C/C(=N/NC(=O)CNC(=O)C(c1ccccc1)c1ccccc1)c1ccco1	.	.	.	.	.
